Results: ChEMBL document CHEMBL3102710, “Design, synthesis, and evaluation of fimbrolide-nitric oxide donor hybrids as antimicrobial agents” (J Med Chem, 2013)
Active and inactive are the calls of the source. Unless noted, the calls are words filed in the database; no cut-off is given here.

What was measured:
Pseudomonas aeruginosa [1] = assay: Antibacterial activity against Pseudomonas aeruginosa PAO1 MH602 harboring lasB promoter fused with GFP-ASV assessed as growth inhibition at 88 uM measured every 30 mins by GFP-ASV reporter gene assay; assay type: organism-based; conditions: for Activity: pseudomonas aeruginosa, in vivo, 0.5 h, 88 µM
In short: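 Cell growth of the PAO1 PlasB::gfp(ASV) reporter strain tracked as OD600 every half hour during compound incubation, alongside GFP readings. Growth is compared against the untreated control.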

[2] = Inhibition of quorum sensing system in Pseudomonas aeruginosa PAO1 MH602 harboring lasB promoter fused with GFP-ASV assessed as reduction in GFP-ASV reporter protein expression at 9.8 uM measured every 30 mins relative to control
In short: (§1)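 P. aeruginosa PAO1 carrying a PlasB::gfp(ASV) fusion plasmid, which makes its own AHL signals, incubated with compounds at 88.8, 29.6, 9.9, 3.3 or 1.0 μM. GFP fluorescence (RFU) read every half hour. Percent QS inhibition is the percent RFU difference between sample and untreated control, taken at the time point when control fluorescence peaks.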

Pseudomonas aeruginosa [3] = assay: Induction of nitric oxide-dependent nirS gene expression in Pseudomonas aeruginosa at 500 uM incubated for 2 hrs under dark condition by GFP reporter gene assay relative to untreated control; assay type: functional
[4] = Inhibition of quorum sensing system in Pseudomonas aeruginosa PAO1 MH602 harboring lasB promoter fused with GFP-ASV assessed as reduction in GFP-ASV reporter protein expression at 29 uM measured every 30 mins relative to control; in short: as §1
[5] = Inhibition of quorum sensing system in Pseudomonas aeruginosa PAO1 MH602 harboring lasB promoter fused with GFP-ASV assessed as reduction in GFP-ASV reporter protein expression at 88 uM measured every 30 mins relative to control; in short: as §1
Pseudomonas aeruginosa [6] = assay: Antibacterial activity against Pseudomonas aeruginosa assessed as growth inhibition at 500 uM after 2 hrs by GFP reporter gene assay; assay type: organism-based; conditions: in vivo
[7] = Inhibition of quorum sensing system in Pseudomonas aeruginosa PAO1 MH602 harboring lasB promoter fused with GFP-ASV assessed as reduction in GFP-ASV reporter protein expression measured every 30 mins; in short: as §1
[8] = Inhibition of quorum sensing system in Pseudomonas aeruginosa PAO1 MH602 harboring lasB promoter fused with GFP-ASV assessed as reduction in GFP-ASV reporter protein expression at 266 uM measured every 30 mins relative to control
[9] = Inhibition of quorum sensing system in Pseudomonas aeruginosa PAO1 MH602 harboring lasB promoter fused with GFP-ASV assessed as reduction in GFP-ASV reporter protein expression at 3.2 uM measured every 30 mins relative to control; in short: as §1
[10] = Induction of nitric oxide release in PBS buffer supplemented with L-cysteine, xanthine, xanthine oxidase assessed as nitrite release at 250 to 500 uM after 1 hr by Griess assay; assay type: physicochemical
In short: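 Total NO release was quantified as nitrite with Griess reagent, which detects nitrite at ≥1 μM. Because of that limit, compounds were added at 250 μM and 500 μM.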

Pseudomonas aeruginosa [11] = assay: Antibacterial activity against Pseudomonas aeruginosa PAO1 assessed as inhibition of biofilm formation at 150 uM after 6 hrs by crystal violet staining assay relative to control; assay type: functional; conditions: for inhibition at 150 µM: PAO1, 6 h
Pseudomonas aeruginosa [12] = assay: Antibacterial activity against Pseudomonas aeruginosa MH602 harboring lasB promoter fused with GFP-ASV assessed as growth inhibition at 266 uM measured every 30 mins by GFP-ASV reporter gene assay; assay type: organism-based; conditions: MH602, 0.5 h, read-out: GI
Pseudomonas aeruginosa [13] = assay: Antibacterial activity against Pseudomonas aeruginosa PAO1 assessed as growth inhibition at 150 uM after 6 hrs; assay type: organism-based; conditions: in vivo

| Compound | Activity (Pseudomonas aeruginosa [1]) | inhibition [2] | Activity (Pseudomonas aeruginosa [3]) | inhibition [4] | inhibition [5] [%] | Activity (Pseudomonas aeruginosa [6]) | inhibition [7] | inhibition [8] [%] | inhibition [9] | Activity [10] | inhibition at 88 µM (Pseudomonas aeruginosa [1]; Pseudomonas aeruginosa, PAO1 MH602, 0.5 h, read-out: GI) [%] | inhibition (Pseudomonas aeruginosa [11]) | inhibition at 266 µM (Pseudomonas aeruginosa [12]) [%] | fold change (FC) (Pseudomonas aeruginosa [3]) | inhibition at 150 µM (Pseudomonas aeruginosa [11]) [%] | Activity (Pseudomonas aeruginosa [13]) |
| --- | --- | --- | --- | --- | --- | --- | --- | --- | --- | --- | --- | --- | --- | --- | --- | --- |
| CCCC(OC(=O)CCO[N+](=O)[O-])C1=CC(=C(Br)Br)OC1=O (configuration not stated) | Non-toxic | 12.5% | inactive | 43.1% | 62.8 | Non-toxic | Dose-dependent effect | 80.6 | inactive |  |  |  |  |  |  |  |
| CCCCC1=C(Br)/C(=C/Br)OC1=O | Non-toxic | inactive |  | 5.9% | 39.9 |  | Dose-dependent effect | 75.8 | inactive |  |  |  |  |  |  |  |
| CCCC(OC(=O)CCCCCCCCCCO[N+](=O)[O-])C1=CC(=C(Br)Br)OC1=O (configuration not stated) | Non-toxic | inactive | inactive | 6.2% | 21.8 | Non-toxic | Dose-dependent effect | 54.8 | inactive | Active |  |  |  |  |  |  |
| CC(O[N+](=O)[O-])C1=CC(=C(Br)Br)OC1=O (configuration not stated) |  | inactive | inactive | 29% | 70.4 | Toxic | Dose-dependent effect | 94.3 | inactive |  | > 15 | Active | > 15 |  |  |  |
| CCCC(OC(=O)CCCCCCCO[N+](=O)[O-])C1=CC(=C(Br)Br)OC1=O (configuration not stated) | Non-toxic | inactive | inactive | inactive | 12.9 | Non-toxic | Dose-dependent effect | 40.6 | inactive | 1 µM |  |  |  |  |  |  |
| CCCCCCC(O[N+](=O)[O-])C1=CC(=C(Br)Br)OC1=O (configuration not stated) | Non-toxic | inactive | inactive | 9.5% | 29.9 | Non-toxic | Dose-dependent effect | 65.7 | inactive |  |  |  |  |  |  |  |
| CCCC(SC(=O)CCCO[N+](=O)[O-])C1=CC(=C(Br)Br)OC1=O (configuration not stated) | Non-toxic | inactive | inactive | inactive | 13.8 | Non-toxic | Dose-dependent effect | 54.2 | inactive | Active |  |  |  |  |  |  |
| CCCCC1=CC(=C(Br)Br)OC1=O | Non-toxic | inactive |  | 17% | 34.1 |  | Dose-dependent effect | 69.8 | inactive |  |  |  |  |  |  |  |
| CCCC(SC(=O)CCO[N+](=O)[O-])C1=CC(=C(Br)Br)OC1=O (configuration not stated) | Non-toxic | inactive |  | 33.6% | 51.5 | Non-toxic | Dose-dependent effect | 72.3 | inactive | 1 µM |  |  |  | 2 |  |  |
| CCCC(OC(=O)CCCCCO[N+](=O)[O-])C1=CC(=C(Br)Br)OC1=O (configuration not stated) | Non-toxic | inactive | inactive | 7.9% | 18.8 | Non-toxic | Dose-dependent effect | 54.1 | inactive |  |  |  |  |  |  |  |
| CCCCCC(OC(=O)CC(=O)N1CCN(/[N+]([O-])=N/OC)CC1)C1=CC(=C(Br)Br)OC1=O (configuration not stated) | Non-toxic | 9.5% |  | 23.7% | 41.5 |  | Dose-dependent effect | 62.9 | inactive |  |  | inactive |  |  |  |  |
| CCCCCCCCCCCC(OC(=O)CCC(=O)N1CCN(/[N+]([O-])=N/OC)CC1)C1=CC(=C(Br)Br)OC1=O (configuration not stated) | Non-toxic | inactive |  | inactive | 6 |  | Dose-dependent effect | 41.9 | inactive |  |  | inactive |  |  |  |  |
| CCCC(OC(=O)CCCO[N+](=O)[O-])C1=CC(=C(Br)Br)OC1=O (configuration not stated) | Non-toxic | 8% | inactive | 12.3% | 28.6 | Non-toxic | Dose-dependent effect | 55.8 | inactive | 1 µM |  |  |  |  |  |  |
| CCCC(OC(=O)CO/N=[N+](\[O-])N(CC)CC)C1=CC(=C(Br)Br)OC1=O (configuration not stated) | Non-toxic | 6.2% |  | 30% | 52 |  | Dose-dependent effect | 74.8 | inactive |  |  | inactive |  |  |  |  |
| CCCC(SC(=O)CCCCCO[N+](=O)[O-])C1=CC(=C(Br)Br)OC1=O (configuration not stated) | Non-toxic | inactive |  | inactive | 10.1 |  | Dose-dependent effect | 47.8 | inactive | Active |  |  |  |  |  |  |
| CCCC(S)C1=CC(=C(Br)Br)OC1=O (configuration not stated) | Non-toxic | 1.5% |  | 4.3% | 17.9 |  | Dose-dependent effect | 50.5 | inactive |  |  |  |  |  |  |  |
| CCCC(OC(=O)CO/N=[N+](\[O-])N1CCOCC1)C1=CC(=C(Br)Br)OC1=O (configuration not stated) | Non-toxic | inactive |  | 15.9% | 47.5 |  | Dose-dependent effect | 72.1 | inactive |  |  | inactive |  |  |  |  |
| CCCC(O[N+](=O)[O-])C1=CC(=C(Br)Br)OC1=O (configuration not stated) | Non-toxic | 22.4% | inactive | 39.9% | 71.4 | Non-toxic | Dose-dependent effect | 91.1 | inactive | 1 µM |  |  | > 15 |  | 70 | Non-toxic |
| CCCCCCCC(O[N+](=O)[O-])C1=CC(=C(Br)Br)OC1=O (configuration not stated) | Non-toxic | inactive | inactive | inactive | 19.2 | Non-toxic | Dose-dependent effect | 58.2 | inactive | Active |  |  |  |  |  |  |
| CCCC(O)C1=CC(=C(Br)Br)OC1=O (configuration not stated) | Non-toxic | 16.7% |  | 37% | 62.9 |  | Dose-dependent effect | 85.8 | inactive |  |  |  |  |  |  |  |
| CCCC(OC(=O)CCC(=O)N1CCN(/[N+]([O-])=N/OC)CC1)C1=CC(=C(Br)Br)OC1=O (configuration not stated) | Non-toxic | 4.6% |  | 17.7% | 39.3 |  | Dose-dependent effect | 65.4 | inactive |  |  | inactive |  |  |  |  |
| O=[N+]([O-])O[C@H]1CO[C@H]2[C@@H]1OC[C@H]2O[N+](=O)[O-] [ISOSORBIDE DINITRATE] |  |  | inactive |  |  | Non-toxic |  |  |  | 4 µM |  |  |  |  |  |  |
| CCCCCC(O[N+](=O)[O-])C1=CC(=C(Br)Br)OC1=O (configuration not stated) | Non-toxic | inactive | inactive | 32.5% | 56.4 | Non-toxic | Dose-dependent effect | 73.1 | inactive | 1 µM |  |  |  |  | 70 | Non-toxic |
